Measured values: publication PMC2606940 (The Journal of General Physiology, 2009)
Changes are numbered by the printed parent chain. Read-outs that look alike come from different tables or passages of the source.

What was measured:
[1] = target: T1, CLC-0 E166Q mutant (Torpedo marmorata, UniProt P21564, C212S/E166Q); assay type: cell-based
T1 sequence (P21564 1-805 E166Q/C212S): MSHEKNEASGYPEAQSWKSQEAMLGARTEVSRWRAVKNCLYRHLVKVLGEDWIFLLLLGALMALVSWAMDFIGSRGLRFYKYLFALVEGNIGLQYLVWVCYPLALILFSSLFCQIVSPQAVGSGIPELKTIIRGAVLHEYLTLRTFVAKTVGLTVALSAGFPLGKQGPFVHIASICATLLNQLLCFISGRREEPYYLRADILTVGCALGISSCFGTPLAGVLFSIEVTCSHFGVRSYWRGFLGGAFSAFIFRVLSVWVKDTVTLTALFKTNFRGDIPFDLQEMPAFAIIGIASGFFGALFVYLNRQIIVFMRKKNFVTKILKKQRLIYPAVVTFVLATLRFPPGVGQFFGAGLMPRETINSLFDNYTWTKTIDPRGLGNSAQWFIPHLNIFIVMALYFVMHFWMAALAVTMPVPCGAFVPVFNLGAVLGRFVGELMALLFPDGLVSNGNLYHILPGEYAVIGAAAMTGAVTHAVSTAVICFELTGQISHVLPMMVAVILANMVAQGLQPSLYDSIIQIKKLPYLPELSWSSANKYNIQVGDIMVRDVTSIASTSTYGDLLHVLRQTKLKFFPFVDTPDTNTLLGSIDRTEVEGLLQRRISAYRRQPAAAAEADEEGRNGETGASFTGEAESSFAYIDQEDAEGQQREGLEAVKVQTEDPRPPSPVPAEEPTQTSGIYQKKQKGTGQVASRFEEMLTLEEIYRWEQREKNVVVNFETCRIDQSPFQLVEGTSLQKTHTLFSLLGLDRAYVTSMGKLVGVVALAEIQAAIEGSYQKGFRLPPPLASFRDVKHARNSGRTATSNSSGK
In short: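 HEK293 cells expressed C212S-background CLC-0 mutants and were recorded 1–3 d post-transfection as inside-out patches in symmetrical 130 mM NaCl, 10 mM HEPES, pH 7.4. CPA, fatty acids or alkyl sulfates flowed continuously on the cytoplasmic side. C10–C12 compounds were diluted into bath solution from 10 mM DMSO stocks. Test steps ran from +80 to −160 mV after a +80 mV prepulse. Steady-state current was normalized to the mean of pre- and post-blocker controls, and a Langmuir K1/2 was taken at each voltage from ~4–6 patches.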

[2] = target: T2, wild-type CLC-0 (E166, C212S background) (Torpedo marmorata, UniProt P21564, C212S); assay type: cell-based; details: for IC50: read-out: Apparent affinity (K1/2)
T2 sequence (P21564 1-805 C212S): T1 sequence (P21564 1-805 E166Q/C212S) with Q166E
In short: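 CLC-0 mutants in the C212S background were transfected into HEK293 cells with lipofectamine and recorded 1–3 d later as excised inside-out patches. Both sides held 130 mM NaCl, 5 mM MgCl2, 10 mM HEPES and 1 mM EGTA, pH 7.4. CPA was perfused continuously onto the cytoplasmic face. Steady-state current over the last 10 ms was normalized to bracketing blocker-free controls and fitted to a Langmuir function for K1/2. Values are mean ± SEM of ~4–6 patches.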

[3] = read-out: Apparent affinity (K1/2), −60 mV
[4] = read-out: Apparent affinity (K1/2), −80 mV
[5] = read-out: Apparent affinity (K1/2), −100 mV
[6] = read-out: Apparent affinity (K1/2), −120 mV
[7] = read-out: Apparent affinity (K1/2), −140 mV
[8] = read-out: Apparent affinity (K1/2), −160 mV

Row | IC50 ([1]; read-out: Apparent affinity (K1/2), −40 mV) [µM] | IC50 ([1]; read-out: K1/2, Fig. 10 D) [µM] | Compound | inhibition of current ([1]; 300 μM CPA, −160 mV) [%] | IC50 [1, 3] [µM] | IC50 [1, 4] [µM] | IC50 [1, 5] [µM] | IC50 [1, 6] [µM] | IC50 [1, 7] [µM] | IC50 [1, 8] [µM] | IC50 ([2]; −40 mV) [µM] | IC50 ([2]; −60 mV) [µM] | IC50 ([2]; −80 mV) [µM] | IC50 ([2]; −100 mV) [µM] | IC50 ([2]; −120 mV) [µM] | IC50 ([2]; −140 mV) [µM] | IC50 ([2]; −160 mV) [µM] | effect on fast gate Po-V curve ([2]; various concentrations, initial tail current)
1 |  |  | O=C(O)COc1ccc(Cl)cc1 [CPA, p-chlorophenoxy acetate] | < 10 | 19700 ± 900 | 14000 ± 700 | 9710 ± 480 | 6840 ± 310 | 4710 ± 150 | 3340 ± 80 | 9370 ± 330 | 5220 ± 230 | 2870 ± 200 | 1960 ± 210 | 1570 ± 190 | 1170 ± 190 | 1340 ± 250 | 
2 | 17800 ± 1500 | ~1000 | CCCCCCCC(=O)O [octanoate] |  | 11400 ± 690 | 6940 ± 360 | 4210 ± 240 | 2530 ± 160 | 1450 ± 100 | 880 ± 90 | 2610 ± 300 | 1290 ± 130 | 670 ± 50 | 390 ± 10 | 300 ± 20 | 260 ± 30 | 190 ± 40 | shifts the fast gate Po-V curve toward more depolarized voltages
